Legend:
[1] = target: pure porcine brain tubulin proteins (Sus scrofa, UniProt P02550+P02554); assay: In vitro tubulin polymerization assay; assay type: biochemical; settings: GPEM buffer, 37 °C, absorbance 340 nm
[2] = tested on: SR leukemia cells; assay: NCI in vitro human tumor cell screen, SR; assay type: cell-based
[3] = tested on: MDA-MB-468 breast cancer cells; assay: NCI in vitro human tumor cell screen, MDA-MB-468; assay type: cell-based
Method in brief: (§1)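 NCI-60 panel screen. GI50 is the log concentration that […]. TGI is the log concentration giving total growth inhibition. LC50 is the log concentration needed to kill 50% of the test population.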

[4] = tested on: Colo205 colon cancer cells; assay: NCI in vitro human tumor cell screen, Colo205; assay type: cell-based
Method in brief: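 NCI-60 panel screen. GI50 is the log concentration that […]. TGI is the log concentration giving total growth inhibition.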

[5] = tested on: M14 melanoma cells; assay: NCI in vitro human tumor cell screen, M14; assay type: cell-based
Method in brief: as §1

[6] = tested on: OVCAR-3 ovarian cancer cells; assay: NCI in vitro human tumor cell screen, OVCAR-3; assay type: cell-based
Method in brief: as §1

[7] = tested on: NCI/ADR-RES ovarian cancer cells; assay: NCI in vitro human tumor cell screen, NCI/ADR-RES; assay type: cell-based
Method in brief: as §1

[8] = tested on: RXF 393 renal cancer cells; assay: NCI in vitro human tumor cell screen, RXF 393; assay type: cell-based
Method in brief: as §1

[9] = tested on: SK-MEL-5 melanoma cells; assay: NCI in vitro human tumor cell screen, SK-MEL-5; assay type: cell-based
Method in brief: as §1

[10] = tested on: MDA-MB-435 melanoma cells; assay: NCI in vitro human tumor cell screen, MDA-MB-435; assay type: cell-based
[11] = tested on: NCI-H522 cells; assay: MTT anti-proliferation assay, NCI-H522; assay type: cell-based, human; settings: read-out: IC50 proliferation of NCI-H522 cells, 48 h incubation
Method in brief: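 NCI-H522 cells in log-phase growth were exposed at 37 °C to test compound or DMSO vehicle in complete medium for 48 h. They were then given MTT (1 mg/mL in 1X PBS) for 2 h at 37 °C. Absorbance was read at 570 nm and corrected at 630 nm.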

[12] = tested on: SK-OV-3 ovarian cancer cells; assay: NCI in vitro human tumor cell screen, SK-OV-3; assay type: cell-based
Method in brief: as §1

[13] = tested on: NCI-H522 non-small cell lung cancer cells; assay: NCI in vitro human tumor cell screen, NCI-H522; assay type: cell-based
[14] = tested on: SF-295 CNS cancer cells; assay: NCI in vitro human tumor cell screen, SF-295; assay type: cell-based
Method in brief: as §1

[15] = tested on: DU-145 prostate cancer cells; assay: NCI in vitro human tumor cell screen, DU-145; assay type: cell-based
Method in brief: as §1

[16] = tested on: α-tubulin and β-tubulin in NCI-H522 cells; assay: In vivo tubulin assembly assay; assay type: cell-based, human; settings: 24 h, 6h 10, 30, 100 nM, vincristine and paclitaxel 100 nM

Sequence of pure porcine brain tubulin proteins (P02550 whole entry): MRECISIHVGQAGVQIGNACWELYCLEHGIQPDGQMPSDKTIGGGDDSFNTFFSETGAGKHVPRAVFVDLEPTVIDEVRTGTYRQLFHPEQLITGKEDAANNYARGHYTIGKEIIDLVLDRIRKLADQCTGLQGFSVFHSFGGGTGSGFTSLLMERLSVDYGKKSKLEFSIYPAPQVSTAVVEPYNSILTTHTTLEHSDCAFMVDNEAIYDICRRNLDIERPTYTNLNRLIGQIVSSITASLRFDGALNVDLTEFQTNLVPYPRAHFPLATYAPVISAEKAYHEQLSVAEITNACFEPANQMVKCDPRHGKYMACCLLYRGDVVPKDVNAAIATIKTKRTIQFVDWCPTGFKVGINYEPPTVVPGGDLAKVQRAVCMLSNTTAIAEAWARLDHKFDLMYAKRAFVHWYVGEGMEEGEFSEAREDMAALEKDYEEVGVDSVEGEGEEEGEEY
Sequence of pure porcine brain tubulin proteins (P02554 whole entry): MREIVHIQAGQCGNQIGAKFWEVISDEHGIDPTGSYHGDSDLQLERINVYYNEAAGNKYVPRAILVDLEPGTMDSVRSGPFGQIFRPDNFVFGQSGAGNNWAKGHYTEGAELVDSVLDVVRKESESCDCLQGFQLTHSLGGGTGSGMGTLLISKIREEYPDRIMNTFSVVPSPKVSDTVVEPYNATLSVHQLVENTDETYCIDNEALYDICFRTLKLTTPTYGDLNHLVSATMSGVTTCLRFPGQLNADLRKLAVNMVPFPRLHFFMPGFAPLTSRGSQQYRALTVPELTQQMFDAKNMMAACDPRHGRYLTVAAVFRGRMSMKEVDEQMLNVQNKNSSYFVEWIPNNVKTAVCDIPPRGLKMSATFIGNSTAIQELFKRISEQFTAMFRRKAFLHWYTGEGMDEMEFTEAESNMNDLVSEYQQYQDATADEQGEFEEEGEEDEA

CC[C@]1(O)C[C@@H]2CN(CCc3c([nH]c4ccccc34)[C@@](C(=O)OC)(c3cc4c(cc3OC)N(C)[C@H]3[C@@](O)(C(=O)OC)[C@H](OC(C)=O)[C@]5(CC)C=CCN6CC[C@]43[C@@H]65)C2)C1 [vinblastine]
effect on tubulin polymerization [1]: inhibited tubulin polymerization

2-(3-hydroxy-5-methoxyphenyl)-6-pyrrolidin-1-ylquinolin-4-one [Compound 6h]
logGI50 [2]: < −8.00
logLC50 [2]: >−4.00
logTGI [2]: > −4.00
logGI50 [3]: −6.58
logLC50 [3]: >−4.00
logTGI [3]: −5.70
effect on tubulin polymerization [1]: inhibited tubulin polymerization in a concentration-dependent manner
logGI50 [4]: −7.27
logTGI [4]: −6.66
logGI50 [5]: −7.52
logLC50 [5]: >−4.00
logTGI [5]: −4.80
logGI50 [6]: −7.63
logLC50 [6]: −5.19
logTGI [6]: −7.05
logGI50 [7]: −7.21
logLC50 [7]: >−4.00
logTGI [7]: −6.29
logGI50 [8]: −7.39
logLC50 [8]: >−4.00
logTGI [8]: −4.62
logGI50 [9]: −7.61
logLC50 [9]: −6.31
logTGI [9]: −7.18
logGI50 [10]: < −8.00
logTGI [10]: −7.53
IC50 [11]: 0.0423 ± 0.0012 µM
logGI50 [12]: −7.63
logLC50 [12]: >−4.00
logTGI [12]: −4.60
logGI50 [13]: < −8.00
logLC50 [13]: −5.41
logTGI [13]: < −8.00
logGI50 [14]: −6.96
logLC50 [14]: >−4.00
logTGI [14]: −4.95
logGI50 [15]: −7.51
logLC50 [15]: >−4.00
logTGI [15]: −6.59

CC(=O)O[C@H]1C(=O)[C@@]2(C)[C@H]([C@H](OC(=O)c3ccccc3)[C@]3(O)C[C@H](OC(=O)[C@H](O)[C@@H](NC(=O)c4ccccc4)c4ccccc4)C(C)=C1C3(C)C)[C@]1(OC(C)=O)CO[C@@H]1C[C@@H]2O [paclitaxel]
effect on α-tubulin and β-tubulin in the cytoskeletal fraction [16]: caused tubulin polymerization

CC[C@]1(O)C[C@H]2CN(CCc3c([nH]c4ccccc34)[C@@](C(=O)OC)(c3cc4c(cc3OC)N(C=O)[C@H]3[C@@](O)(C(=O)OC)[C@H](OC(C)=O)[C@]5(CC)C=CCN6CC[C@]43[C@@H]65)C2)C1 [vincristine]
effect on tubulin polymerization [1]: inhibited tubulin polymerization
